Measurements published in ChEMBL document CHEMBL1121966, “(2R*,3S*)-1-[125I]Iodo-2,3-bis(4-hydroxyphenyl)pentane ([125I]iodonorhexestrol) and (2R*,3S*)-1-[77Br]Bromo-2,3-bis(4-hydroxyphenyl)pentane ([77Br]bromonorhexestrol), two gamma-emitting estrogens that show receptor-mediated uptake by target tissues in vivo” (1982).

What was measured:
[1] = Lung/blood distribution ratio was determined in immature female rats at 1 hr with unlabeled estradiol; format: functional
Summary of the method: (§1)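 Immature (25-day, ca. 50 g) Sprague-Dawley female rats received an iv injection (jugular or tail vein) of HPLC-purified tracer in ethanol plus 0.9% NaCl/rat serum 1:1. Doses were 2 μCi [125I]iodo tracer (≤15 pmol), or 2 μCi [77Br]bromo tracer (≤1.25 pmol) with 2 μCi 16α-[125I]iodoestradiol. Animals were killed at 1 h; blood and tissues were weighed and γ-counted. Blocking: coinjected unlabeled estradiol, 9 μg (iodo) or 18 μg (bromo). Mean ± SD.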

[2] = Lung/blood distribution ratio was determined in immature female rats at 1 hr; format: functional; summary of the method: as §1
[3] = Tissue/blood distribution ratio was measured in immature female rats at 6 hr; format: functional
Summary of the method: (§2)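 Immature (25 day) female Sprague-Dawley rats (ca. 50 g) were dosed iv (jugular or tail vein) in ethanol plus 0.9% NaCl/rat serum (1:1). Doses were 2 μCi of [125I]iodonorhexestrol (≤15 pmol/dose), or 2 μCi each of [77Br]bromonorhexestrol (≤1.25 pmol/dose) and 16α-[125I]iodoestradiol (2 pmol/dose). Rats were killed at 1, 3 or 6 h; blood and tissues were weighed and γ-counted. Thyroid weight assumed 0.005 g/100 g body weight. Mean ± SD.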

[4] = Ovary/blood distribution ratio was determined in immature female rats at 1 hr; format: functional; summary of the method: as §1
[5] = organism: Rattus norvegicus; assay: Percent injected dose per gram kidney at 6 hr; format: functional
Summary of the method: (§3)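 Dual-label study in immature 25-day female Sprague-Dawley rats (ca. 50 g). Each received 2 μCi [77Br]bromo tracer (≤1.25 pmol/dose) and 2 μCi 16α-[125I]iodoestradiol (2 pmol/dose) by tail or jugular vein, in ethanol diluted with saline/rat serum 1:1. Rats were killed at 3 or 6 h; blood and 11 tissues were weighed and counted. Five rats per time point; mean ± SD.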

[6] = organism: Rattus norvegicus; assay: Percent injected dose per gram Uterus at 1 hr; format: functional; summary of the method: as §1
[7] = organism: Rattus norvegicus; assay: Percent injected dose per gram esophagus at 3h; format: functional; summary of the method: as §3
[8] = Esophagus/blood distribution ratio was determined in immature female rats at 6 hr; format: functional; summary of the method: as §3
[9] = organism: Rattus norvegicus; assay: Percent injected dose per gram spleen at 3h; format: functional; summary of the method: as §2
[10] = organism: Rattus norvegicus; assay: Percent injected dose per gram Muscle at 3h; format: functional; summary of the method: as §3
[11] = Muscle/blood distribution ratio was determined in immature female rats at 1 hr; format: functional; summary of the method: as §1
[12] = organism: Rattus norvegicus; assay: Percent injected dose per gram Ovaries at 6 hr; format: functional; summary of the method: as §3
[13] = organism: Rattus norvegicus; assay: Percent injected dose per gram lung at 6 hr; format: functional; summary of the method: as §2
[14] = Liver/blood distribution ratio was determined in immature female rats at 6 hr; format: functional; summary of the method: as §3
[15] = Thyroid/blood distribution ratio was determined in immature female rats at 3h; format: functional; summary of the method: as §2
[16] = organism: Rattus norvegicus; assay: Percent injected dose per gram Ovaries at 1 hr with unlabeled estradiol; format: functional; summary of the method: as §1
[17] = Liver/blood distribution ratio was determined in immature female rats at 1 hr; format: functional; summary of the method: as §1
[18] = Muscle/blood distribution ratio was determined in immature female rats at 3h; format: functional; summary of the method: as §3
[19] = organism: Rattus norvegicus; assay: Percent injected dose per gram blood at 1 hr with unlabeled estradiol; format: functional; summary of the method: as §1
[20] = Liver/blood distribution ratio was determined in immature female rats at 3h; format: functional; summary of the method: as §3
[21] = organism: Rattus norvegicus; assay: Percent injected dose per gram blood at 1 hr; format: functional; summary of the method: as §1
[22] = Kidney/blood distribution ratio was determined in immature female rats at 1 hr; format: functional; summary of the method: as §1
[23] = organism: Rattus norvegicus; assay: Percent injected dose per gram esophagus at 1 hr with unlabeled estradiol; format: functional; summary of the method: as §1
[24] = organism: Rattus norvegicus; assay: Percent injected dose per gram Ovaries at 1 hr; format: functional; summary of the method: as §1
[25] = Esophagus/blood distribution ratio was determined in immature female rats at 1 hr; format: functional; summary of the method: as §1
[26] = Esophagus/blood distribution ratio was determined in immature female rats at 1 hr with unlabeled estradiol; format: functional; summary of the method: as §1
[27] = organism: Rattus norvegicus; assay: Percent injected dose per gram Ovaries at 3h; format: functional; summary of the method: as §3
[28] = organism: Rattus norvegicus; assay: Percent injected dose per gram esophagus at 6 hr; format: functional; summary of the method: as §3
[29] = Tissue/blood distribution ratio was measured in immature female rats at 1h, unlabeled estradiol (18 microg) coinjected; format: functional
Summary of the method: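 Immature female rats given iv [77Br]bromonorhexestrol with 16α-[125I]iodoestradiol (2 μCi each) plus 18 μg unlabeled estradiol coinjected; killed at 1 h. Tissue and blood were weighed and counted, and tissue-to-blood radioactivity ratios were computed; 5 animals, mean ± SD.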

[30] = organism: Rattus norvegicus; assay: Percent injected dose per gram lung at 3h; format: functional; summary of the method: as §2
[31] = Muscle/blood distribution ratio was determined in immature female rats at 6 hr; format: functional; summary of the method: as §3
[32] = organism: Rattus norvegicus; assay: Percent injected dose per gram Uterus at 6 hr; format: functional; summary of the method: as §3
[33] = Kidney/blood distribution ratio was determined in immature female rats at 3h; format: functional; summary of the method: as §3
[34] = organism: Rattus norvegicus; assay: Percent injected dose per gram Uterus at 1 hr with unlabeled estradiol; format: functional; summary of the method: as §1
[35] = organism: Rattus norvegicus; assay: Percent injected dose per gram thyroid at 3h; format: functional, Thyroid gland; summary of the method: as §2
[36] = organism: Rattus norvegicus; assay: Percent injected dose per gram spleen at 6 hr; format: functional; summary of the method: as §2
[37] = Thyroid/blood distribution ratio was determined in immature female rats at 6 hr; format: functional; summary of the method: as §2
[38] = Thyroid/blood distribution ratio was determined in immature female rats at 1 hr with unlabeled estradiol; format: functional
Summary of the method: (§4)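 Same iv biodistribution in immature female rats, killed at 1 h, with unlabeled estradiol coinjected to block receptor uptake: 9 μg with [125I]iodonorhexestrol (3 rats), 18 μg with the [77Br]bromonorhexestrol/16α-[125I]iodoestradiol pair (5 rats). Tissue and blood radioactivity were counted as % injected dose/g and tissue-to-blood ratio.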

[39] = organism: Rattus norvegicus; assay: Percent injected dose per gram liver at 1 hr with unlabeled estradiol; format: functional; summary of the method: as §4
[40] = Tissue/blood distribution ratio was measured in immature female rats at 3h; format: functional; summary of the method: as §2

`C[C@]12CC[C@@H]3c4ccc(O)cc4CC[C@H]3[C@@H]1C[C@@H](I)[C@@H]2O` showed a Ratio [1] of 1.08, a Ratio [2] of 0.86 and a Ratio [3] of 1. For the same compound, the Ratio [4] was 3.02, the Injected dose [5] was 0.4% and the Injected dose [6] was 9.59%. For the same compound, the Injected dose [7] was 0.32%, the Ratio [8] was 0.76 and the Injected dose [9] was 0.18%. The Injected dose [10] was 0.15%, the Ratio [11] was 0.42 and the Injected dose [12] was 0.52%. The Injected dose [13] was 0.14%, the Ratio [14] was 6.28 and the Ratio [15] was 192.8. It also gave an Injected dose [16] of 2.47%, a Ratio [17] of 3.55 and a Ratio [18] of 0.25. For the same compound, the Injected dose [19] was 1.22%, the Ratio [20] was 4.76 and the Injected dose [21] was 0.47%. It also gave a Ratio [22] of 2, an Injected dose [23] of 1.07% and an Injected dose [24] of 4.17%. It also gave a Ratio [25] of 0.62, a Ratio [26] of 0.95 and an Injected dose [27] of 1.75%. The Injected dose [28] was 0.14%, the Ratio [29] was 1 and the Injected dose [30] was 0.36%. For the same compound, the Ratio [31] was 0.27, the Injected dose [32] was 1.57% and the Ratio [33] was 1.83. It also gave an Injected dose [34] of 1.81%, an Injected dose [35] of 190.9% and an Injected dose [36] of 0.08%. The Ratio [37] was 472.6, the Ratio [38] was 44.5 and the Injected dose [39] was 4.91%. The Ratio [40] was 1.
